Measured values pooled from the literature.
Compare with care: the assays were run in different laboratories.
Cell line: MOLM-13
Observed: cell growth or viability

With `c1cc(N2CCCC2)ccc1-c1cc2ncc(OCC3CCNCC3)nc2cc1-c1ccc(N2CCCC2)cc1` the EC50 was 1700 nM (XTT; 7 days).
`CCNc1nc2ccc(-c3c/c(=N\c4ccccc4NC(=O)CCN)c4ccccc4o3)cc2o1` has an inhibition of 12.2% (CCK-8; 1 µM).
For `CN(C)CCNC(=O)c1ccc(-c2nc3ccc4[nH]ncc4c3c3c2CCCCC3)c(F)c1`, the GI50 was 51 nM (72 h).
The EC50 of `c1cc(N2CCCCC2)ccc1Nc1cc2ncc(OCC3CCNCC3)nc2cc1-c1ccc(N2CCCCC2)cc1` is reported as 2800 nM (XTT; 7 days).
For `CS(=O)(=O)NCCC(=O)Nc1ccccc1/N=c1\cc(-c2ccc3nc(N)oc3c2)oc2ccccc12`, the inhibition was 8.5% (CCK-8; 1 µM).
`Nc1cccc(-c2ccc3ncc(OCC4CCNCC4)nc3c2)c1` has an EC50 of 28300 nM (XTT; 7 days).
`O=C(Nc1ccccc1/N=c1\cc(-c2ccc3c(c2)OCCO3)oc2cc(F)ccc12)N1CCOCC1` gave an inhibition of 2.91% (CCK-8; 1 µM).
For `Cc1n[nH]c2ccc3nc(-c4ccc(C(=O)NCCN(C)C)cc4F)c4c(c3c12)CCCC4`, the GI50 was 47 nM (72 h).
The IC50 of `CONC(=O)c1cccc2c1cc(C)n2-c1nc2c(c(NCc3ccccc3)n1)CCCN2` is reported as 1400 nM (72 h).
`CN(C)CCNC(=O)c1ccc(-c2nc3ccc4[nH]ncc4c3c3c2CCCCC3)cc1` has a GI50 of 84 nM (72 h).
`Cc1cc2c(C(N)=O)cccc2n1-c1nc2c(c(NCc3ccccc3)n1)CCCN2` gave an IC50 of 800 nM (72 h).
`CC(C)(C)c1cc(NC(=O)Nc2ccc(-c3cn4c(n3)sc3cc(OCCN5CCOCC5)ccc34)cc2)no1` has a GI50 of 9 nM (72 h).
`c1ccc(COc2ccc(Nc3ccc4ncc(OCC5CCNCC5)nc4c3)cc2)cc1` gave an EC50 of 840 nM (XTT; 7 days).
For `COc1ccc2/c(=N/c3ccccc3NC(=O)N3CCOCC3)cc(-c3ccc4c(c3)OCCO4)oc2c1`, the inhibition was 3.11% (CCK-8; 1 µM).
For `CN(C)CCNC(=O)c1ccc(-c2nc3ccc4[nH]ncc4c3c3c2CCCC3)cc1`, the GI50 was 100 nM (72 h).
